Assay results from different studies.
Lines come from different studies, so protocols differ.
Observed: cell growth or viability

SMILES	cell line	test	conditions	measurement	value
O=C(N/N=C/c1c(O)ccc2ccccc12)c1cc(-c2ccc3ccccc3c2)n[nH]1	WM35	MTS	24 h	IC50	37 µM
COc1ccc(-c2ccc(-c3ccc(C(=N)N)nc3)s2)cc1Cl	SNB-75	SRB	–	GI50	1.43 µM
COc1cccc(-c2cn(-c3cc(=O)oc4ccc(Br)cc34)nn2)c1	CCRF-CEM	–	48 h	CC50	10.3 µM
COc1ccc(C2=Nn3c(NN=C4C(=O)Nc5ccc(OC)cc54)nnc3SC2)cc1	SNB-75	SRB	10 µM	inhibition	16%
COc1ccc(/C=C\c2cc(OC)c(OC)c(OC)c2)cc1O	CCRF-CEM	–	48 h	CC50	0.036 µM
COc1cc(Nc2nccc(-c3cnn4nc(OC)ccc34)n2)cc(C(F)(F)F)c1	RKO	ATP luminescence	–	IC50	0.27 µM
Oc1ccc(Nc2nc(-c3ccc(Cl)cc3)cs2)cc1	WM35	MTS	48 h	IC50	10.3 µM
COc1ccc(-c2ccc(-c3ccc(C(=N)N)nc3)s2)cc1	UACC-257	SRB	–	GI50	1.8 µM
CC(C)C[C@H](NC(=O)[C@H](Cc1ccccc1)NC(=O)c1cnccn1)B(O)O	EPLC-272H	ATP luminescence	–	IC50	0.0086 µM
